{
  "source": "ChEMBL document CHEMBL4334552",
  "about": "“Discovery of BMS-986260, a Potent, Selective, and Orally Bioavailable TGFβR1 Inhibitor as an Immuno-oncology Agent” (ACS Med Chem Lett, 2020)",
  "key": {"[1]": {"test": "Cardiovascular toxicity in dog assessed as valvulo-pathy at 5 mg/kg, po for 10 days", "type": "organism-based, Canis lupus familiaris", "conditions": "in vivo, 240 h", "in_short": "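Exploratory toxicology studies of 10 days with daily oral dosing in rats and dogs. Cardiovascular findings, including valvulopathy and aortic pathology, were assessed.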"}, "[2]": {"test": "Half life in Beagle dog at 1 mg/kg, iv", "type": "ADME, organism-based, Canis lupus familiaris", "conditions": "in vivo", "in_short": "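Male Beagle dogs (n = 2) pretreated with pentagastrin were given 1 mg/kg iv in 5:45:50 EtOH/PEG400/saline at 1 mL/kg. A 5 mg/kg oral arm used 5% ethanol, 45% PEG400, 50% 25 mM acetate buffer pH 4.0. Half-life was from the iv arm.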"}},
  "data": [
    {"smiles": "N#Cc1cnc2ccc(-c3c(-c4ccc(F)c(Cl)c4)ncn3CCO)nn12", "values": [
      {"measurement": "Activity", "setting": "[1]", "value": "Toxic"},
      {"measurement": "half-life", "setting": "[2]", "value": 5, "unit": "h"}
    ]}
  ]
}
